Assay [1] concerns the target Pantothenate synthetase (Mycobacterium tuberculosis (strain ATCC 25618 / H37Rv)) (UniProt P9WIL5). Description: Recombinant Mtb pantothenate synthetase (PanC) inhibitors, coupled enzyme, confirmatory (AID 375; call rule not given here;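 also: 0% = full reaction with vehicle and 100% = no enzyme background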). Particulars: coupled enzyme assay; at 10 µM, stronger effect = higher value.
Assay [2] is described as follows: reducers of endogenous Her2 protein level, primary screen, SKBR3 breast tumor cells, AlphaScreen, ATP viability (AID 461;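 active = Her2 level under about 52% in both replicate screens, with viability over 70% of control, limit read from the data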;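 as to Her2 level: lower value means less Her2 protein in the cells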;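 as to viability: percent of carrier control wells set as 100% viability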). As to conditions: 18-24 h, measured here: SKBR3 viability, ATP luminescence, at 10 µM.
Assay [3] has as its target Receptor tyrosine-protein kinase erbB-2 (Homo sapiens) (UniProt P04626). Described as above. As to conditions: 18-24 h, at 10 µM, stronger effect = lower value.
Assay [4] in a line: SK-BR-3 cell growth inhibitors, pilot screen, 24 h, human (AID 572).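 Also: compound exposure lasted between 18 and 24 h rather than exactly 24 h; 100% = carrier-treated control wells.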 Particulars: SK-BR-3 viability, CellTiter-Glo luminescence, at 10 µM, stronger effect = lower value.
Assay [5] is described as follows: HUVEC growth inhibition – cell-based, human, primary screen (AID 575;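 active = viability at or below 30% in both replicate assays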;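 also: 100% = median of untreated cell wells with 0.1% DMSO on each plate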). Particulars: HUVEC proliferation, CellTiter-Glo luminescence, 72 h; at 10 µM; stronger effect = lower value. In outline: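 Timing: 72 h treatment at 37 °C; material: HUVEC primary cells; technique: CellTiter-Glo luminescence measuring cellular ATP; controls: vehicle and MePR control wells; measure: percent of median DMSO-control luminescence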

Assay [6] is described as follows: growth inhibitors of H69AR lung tumor, primary screen, human, duplicate replicates (AID 580;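 active = viability at or under a set limit in both replicates, limit being median viability minus 3 SD, cut at about 48% in these data, passing the limit was not always enough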;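 also: 100% = mean luminescence of untreated wells and 0% = no signal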). Particulars: H69AR lung tumor cells viability, ATP luminescence, 72 h; at 10 µM; stronger effect = lower value.
A short description of assay [7]: reversal of MRP1-mediated doxorubicin resistance, pilot screen, H69AR cells, doxorubicin co-treatment (AID 601;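 active = viability loss from added drug above about 55%, and viability with drug at most 40%, in both replicates, limit read from the data, passing the limit was not always enough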). As to conditions: CellTiter-Glo, 72 h, at 10 µM; for differential viability (reversal): stronger effect = higher value. On the technique in general: ATP-based viability assays read luminescence as a measure of living cells.
Assay [8] in a line: 384-well plate pilot, post-Golgi transport modulator project, inhibition of yeast transport mutant growth (AID 636; in the data active = inhibition above about 31%). As to conditions: absorbance 615 nm, about 18 h, stronger effect = higher value.
Assay [9] in a line: growth suppression of yeast trafficking mutant, preliminary HTS, modulators of trafficking downstream of Golgi apparatus project, 1536-format plate, OD 615 nm (AID 637; in the data active = inhibition above about 30%). As to conditions: yeast transport mutant growth, absorbance 615 nm, 18 h; stronger effect = higher value.
[10] abbreviates: H69AR cells + 2 uM doxorubicin, measured here: viability with 2 uM doxorubicin, stronger effect = lower value.
[11] abbreviates: H69AR cells, compound alone cytotoxicity.

The term inhibition denotes the change of the read-out against control, counted positive when it falls. A word on the viability: it is a read-out of living cells in per cent, often relative to untreated cells.

The structures appear in SMILES notation. Calls of active or inactive are those of the source.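 The calls were made as follows, unless noted: active = viability at or below 10% of carrier control in both of two separate runs; inconclusive = viability at or below 10% in only one of the two runs; inactive = the rest.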

Chain of Pantothenate synthetase (Mycobacterium tuberculosis (strain ATCC 25618 / H37Rv)) (P9WIL5 whole entry, looked up): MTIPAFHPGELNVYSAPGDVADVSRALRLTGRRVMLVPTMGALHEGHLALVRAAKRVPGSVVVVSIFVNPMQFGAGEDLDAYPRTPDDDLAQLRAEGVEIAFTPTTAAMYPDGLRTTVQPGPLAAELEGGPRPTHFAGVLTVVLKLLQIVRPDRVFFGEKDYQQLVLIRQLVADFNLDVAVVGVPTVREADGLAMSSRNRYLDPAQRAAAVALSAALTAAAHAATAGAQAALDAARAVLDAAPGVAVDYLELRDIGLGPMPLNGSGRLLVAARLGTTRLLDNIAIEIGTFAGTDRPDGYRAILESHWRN
Chain of Receptor tyrosine-protein kinase erbB-2 (Homo sapiens) (P04626 whole entry, looked up): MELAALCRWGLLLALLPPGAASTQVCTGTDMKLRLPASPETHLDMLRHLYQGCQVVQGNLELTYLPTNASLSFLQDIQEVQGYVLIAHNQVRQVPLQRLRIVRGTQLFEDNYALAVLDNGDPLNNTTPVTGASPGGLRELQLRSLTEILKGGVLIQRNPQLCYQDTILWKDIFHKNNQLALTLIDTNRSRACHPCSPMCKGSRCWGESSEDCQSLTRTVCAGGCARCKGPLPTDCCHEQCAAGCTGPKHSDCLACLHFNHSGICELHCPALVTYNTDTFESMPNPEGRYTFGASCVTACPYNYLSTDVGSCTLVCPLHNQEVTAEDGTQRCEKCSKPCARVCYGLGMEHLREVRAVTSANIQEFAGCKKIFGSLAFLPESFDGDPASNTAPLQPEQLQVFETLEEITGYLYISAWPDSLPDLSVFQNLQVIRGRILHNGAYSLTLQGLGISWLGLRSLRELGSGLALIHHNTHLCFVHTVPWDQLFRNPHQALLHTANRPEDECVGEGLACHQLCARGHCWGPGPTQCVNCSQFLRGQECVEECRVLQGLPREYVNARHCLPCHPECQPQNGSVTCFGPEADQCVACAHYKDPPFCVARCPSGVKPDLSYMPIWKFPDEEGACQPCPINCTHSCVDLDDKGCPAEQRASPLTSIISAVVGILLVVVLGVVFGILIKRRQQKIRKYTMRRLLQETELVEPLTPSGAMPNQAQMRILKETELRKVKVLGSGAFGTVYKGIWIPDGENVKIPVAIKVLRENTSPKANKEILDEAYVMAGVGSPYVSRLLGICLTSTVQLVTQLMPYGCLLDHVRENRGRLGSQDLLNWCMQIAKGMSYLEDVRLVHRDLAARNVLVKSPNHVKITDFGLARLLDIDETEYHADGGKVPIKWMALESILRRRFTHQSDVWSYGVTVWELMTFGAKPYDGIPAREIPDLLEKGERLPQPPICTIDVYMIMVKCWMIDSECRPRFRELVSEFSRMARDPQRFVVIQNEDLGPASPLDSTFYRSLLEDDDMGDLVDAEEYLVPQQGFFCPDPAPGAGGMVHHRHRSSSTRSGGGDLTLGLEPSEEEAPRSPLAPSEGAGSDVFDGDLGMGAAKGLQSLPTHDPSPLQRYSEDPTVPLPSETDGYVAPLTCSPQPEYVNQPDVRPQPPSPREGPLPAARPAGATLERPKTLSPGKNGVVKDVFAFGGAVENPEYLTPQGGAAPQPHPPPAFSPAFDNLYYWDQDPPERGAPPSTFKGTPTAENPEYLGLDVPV

With `Cc1nn(-c2ccccc2)c2c1CC1(C(=O)N(C)C(=O)N(C)C1=O)C1CCCCN21` (stereo not given), the inhibition is 0% (inactive) in assay [1], -4.86% (inactive) in assay [8] and -2.13% (inactive) in assay [9]. Moreover, the viability in assay [2] is 97%; in assay [4] it was 97% (inactive); in assay [5], 91.7% (inactive); in [6] it was 84.7% (inactive); in assay [7] (setting [10]) it was 96.7%; in [7] (setting [11]) it was 84.7%. In addition, in assay [3], the Her2 level is 114% (inactive). Further, the differential viability (reversal) in assay [7] (H69AR cells + 2 uM doxorubicin) is -12% (inactive).
As to `C=CCN1C(=O)C2(C(C(=O)OCC)=C(N)Oc3c2c(=O)oc2ccccc32)c2ccccc21` (stereo not given), the inhibition was 0% (inactive) in assay [1], 0.27% (inactive) in [8] and 1.45% (inactive) in assay [9]. Further, the viability in assay [4] was 61% (inactive); in [5], 108% (inactive); in assay [6] it was 98.2% (inactive); in assay [7] (setting [10]), 109%; in assay [7] (setting [11]), 98.2%. For the same molecule, the differential viability (reversal) in assay [7] (H69AR cells + 2 uM doxorubicin) is -10.5% (inactive).
For `O=C1CC(N2CCC(n3c(=O)[nH]c4ccccc43)CC2)C(=O)N1c1ccc(F)cc1` (stereo not given), the inhibition was 5% (inactive) in [1], -4.74% (inactive) in assay [8] and -6.5% (inactive) in [9]. Moreover, the viability in [2] is 93.5%; in assay [4] it was 93.5% (inactive); in [5], 80.7% (inactive); in assay [6], 103% (inactive); in assay [7] (setting [10]), 100%; in assay [7] (setting [11]) it was 103%. In addition, the Her2 level in assay [3] is 67.5% (inactive). In addition, the differential viability (reversal) in assay [7] (H69AR cells + 2 uM doxorubicin) is 3.01% (inactive).
Take `CCN1c2nc3c(C)cccn3c(=O)c2CC2(C(=O)N(C)C(=O)N(C)C2=O)C1C` (stereo not given): the inhibition in [1] is 0% (inactive); in [8], -4.59% (inactive); in [9], -2.13% (inactive). Also, the viability was 101% in assay [2]; 101% (inactive) in assay [4]; 88.9% (inactive) in [5]; 91.4% (inactive) in [6]; 87% in [7] (setting [10]); 91.4% in assay [7] (setting [11]). For the same molecule, the Her2 level in assay [3] is 94.5% (inactive). Besides, the differential viability (reversal) in [7] (H69AR cells + 2 uM doxorubicin) is 4.38% (inactive).
With `Clc1ccc(COC(Cn2ccnc2)c2ccc(Cl)cc2Cl)c(Cl)c1` (stereo not given), in assay [1], the inhibition is 2% (inactive). The viability in [2] was 105%; in [4], 105% (inactive); in [5], 9.27% (active); in [7] (setting [10]), 58.6%; in assay [7] (setting [11]), 31%. Besides, the Her2 level in [3] was 20% (active). The differential viability (reversal) in assay [7] (H69AR cells + 2 uM doxorubicin) was -27.5% (inactive).
For the molecule `NCC1(CC(=O)O)CCCCC1`, the inhibition in assay [1] was 3% (inactive); in assay [8], -1.17% (inactive); in assay [9], 2% (inactive). The viability in [4] was 105% (inactive); in [5], 101% (inactive); in [6], 96.8% (inactive); in [7] (setting [10]), 88.9%; in assay [7] (setting [11]), 96.8%. Moreover, the differential viability (reversal) in [7] (H69AR cells + 2 uM doxorubicin) is 7.93% (inactive).
As for `c1cncc(CNC2=NCCCCC2)c1`, the inhibition in assay [1] was 1% (inactive); in [8], -0.78% (inactive); in assay [9] it was -4.92% (inactive). Also, the viability in assay [2] was 80.5%; in [4], 80.5% (inactive); in assay [5], 96.6% (inactive); in assay [6] it was 97.4% (inactive); in assay [7] (setting [10]), 91.3%; in assay [7] (setting [11]), 97.4%. Moreover, the Her2 level in [3] is 106% (inactive). The differential viability (reversal) in assay [7] (H69AR cells + 2 uM doxorubicin) is 6.13% (inactive).
For the molecule `CC(C)=CCSc1nnc([C@@H](N)Cc2c[nH]c3ccccc23)o1`, the values for the inhibition in assay [1], in assay [8] and in [9] were 7% (inactive), -0.27% (inactive) and -8.39% (inactive), respectively. Also, the viability in assay [2] is 102%; in assay [4], 102% (inactive); in assay [5], 75.4% (inactive); in assay [6], 94% (inactive); in assay [7] (setting [10]), 91.2%; in [7] (setting [11]), 94%. Further, the Her2 level in assay [3] was 110% (inactive). In addition, in [7] (H69AR cells + 2 uM doxorubicin), the differential viability (reversal) is 2.83% (inactive).
In the case of `CC(C)(C)C(O)C(Oc1ccc(Cl)cc1)n1cncn1` (stereo not given), the inhibition in assay [1] is 9% (inactive); in assay [8], -4.46% (inactive); in [9] it was 94% (active). The viability in [2] was 86.5%; in assay [4], 86.5% (inactive); in [5], 88.2% (inactive); in assay [6], 87.2% (inactive); in assay [7] (setting [10]), 81.7%; in assay [7] (setting [11]), 87.2%. Moreover, the Her2 level in assay [3] was 83.5% (inactive). In addition, the differential viability (reversal) in assay [7] (H69AR cells + 2 uM doxorubicin) was 5.54% (inactive).
Take `CCOc1c(P(=S)(N(C)C)N(C)C)c(C)nn1-c1ccccc1`: the inhibition was 1% (inactive) in assay [1], -2.24% (inactive) in assay [8] and -11% (inactive) in assay [9]. The viability is 83% in assay [2]; 83% (inactive) in assay [4]; 98.6% (inactive) in [5]; 101% (inactive) in assay [6]; 84.1% in assay [7] (setting [10]); 101% in assay [7] (setting [11]). The Her2 level in [3] is 120% (inactive). Further, the differential viability (reversal) in assay [7] (H69AR cells + 2 uM doxorubicin) is 17% (inactive).
With `Cc1cc(OCC(=O)O)c2c3c(c(=O)oc2c1)CCCC3`, the figures for the inhibition in assay [1], in [8] and in assay [9] were 1% (inactive), -4.16% (inactive) and 7.38% (inactive), respectively. Further, the viability is 132% (inactive) in assay [4]; 85.9% (inactive) in assay [5]; 84.8% (inactive) in assay [6]; 87.9% in assay [7] (setting [10]); 84.8% in [7] (setting [11]). Besides, in [7] (H69AR cells + 2 uM doxorubicin), the differential viability (reversal) is -3.02% (inactive).
`COC1=CC(=O)OC(/C=C/c2ccccc2)C1` (stereo not given): the values for the inhibition in [1], in [8] and in assay [9] were 0% (inactive), -1.56% (inactive) and -4.5% (inactive), respectively. Besides, the viability in assay [4] was 124% (inactive); in assay [5], 96.6% (inactive); in [6] it was 87.6% (inactive); in assay [7] (setting [10]) it was 84.8%; in assay [7] (setting [11]), 87.6%. For the same molecule, the differential viability (reversal) in assay [7] (H69AR cells + 2 uM doxorubicin) was 2.78% (inactive).
`O=C(Cc1ccccc1)OC(COCc1ccccc1)CN1CCOCC1` (stereo not given): the inhibition is 3% (inactive) in [1], -7.47% (inactive) in assay [8] and -0.98% (inactive) in [9]. Besides, the viability in [2] was 83%; in [4] it was 83% (inactive); in assay [5], 88.3% (inactive); in [6], 94.2% (inactive); in assay [7] (setting [10]) it was 89.4%; in assay [7] (setting [11]) it was 94.2%. Moreover, the Her2 level in [3] is 99% (inactive). Moreover, the differential viability (reversal) in assay [7] (H69AR cells + 2 uM doxorubicin) was 4.79% (inactive).
Turning to `COc1ccccc1N(CC(=O)NC1CCCCC1)C(=O)c1cnn(C(C)C)c1`, the inhibition is 7% (inactive) in assay [1], 1.08% (inactive) in assay [8] and -5.24% (inactive) in assay [9]. Moreover, the viability in [2] is 96.5%; in assay [4] it was 96.5% (inactive); in assay [5] it was 103% (inactive); in [6], 106% (inactive); in [7] (setting [10]), 97.2%; in assay [7] (setting [11]), 106%. Also, the Her2 level in [3] was 104% (inactive). Further, the differential viability (reversal) in assay [7] (H69AR cells + 2 uM doxorubicin) is 8.82% (inactive).
On to `Clc1ccc(CSC(Cn2ccnc2)c2ccc(Cl)cc2Cl)cc1` (stereo not given), for which, in assay [1], the inhibition was 0% (inactive). Also, the viability in assay [2] was 136%; in assay [4] it was 136% (inactive); in assay [7] (setting [10]) it was 48.3%; in assay [7] (setting [11]), 33.7%. Besides, in [3], the Her2 level was 59% (inactive). Further, the differential viability (reversal) in [7] (H69AR cells + 2 uM doxorubicin) is -14.6% (inactive).

(Values after PubChem BioAssay.)
